Results on 3 compounds are retold here after publication PMC3184254 (Nature Chemical Biology, 2011).

Molecules are shown by their SMILES. Read-outs that look alike come from different tables or passages of the source.

The test system of data set [1] is H3K9me2 levels in J1 mES cells. Description: Cellular potency. The data set is classed as cell-based. The conditions noted are these: Mus musculus, 48 h, read-out: IC50 cellular potency.
The test system of data set [2] is histone marks in MDA-MB-231 cells. Description: Quantitative MS analysis of histone modifications. The data set is classed as cell-based, human. The conditions noted are these: 1 μM for 48 h. The essentials: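 MDA-MB-231 cells were treated at 1 µM for 48 h. Histones were acid-extracted, derivatized with propionic anhydride and digested with trypsin. Mock and treated samples carried D0 or D5 propionyl labels. Peptides were analysed by LC-MS/MS on an Orbitrap, with all data manually verified.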

For data set [3], the system named is HSC1-EF1α-EGFP-Puromycin retrovirus in J1 mES cells. Kind of data set: Reactivation of silent EGFP retrovirus vector, flow cytometry. The data set is classed as cell-based, mouse.
Data set [4] has as its system H3K9me2 mark in bulk histones in several cell lines. The conditions noted are these: cited from earlier work.
The next data set relates to J1 mES cells. Description: SSEA1 pluripotency marker immunostaining, flow cytometry. Type of data set: cell-based, mouse. The settings on record: day 10; 2 μM. In general terms: Flow cytometry measures light scatter and fluorescence of single cells or particles in a stream.
The next data set has as its system MDA-MB-231 cells. Description: MTT assay, MDA-MB-231. Type of data set: cell-based, human. (Formazan colour is commonly taken as a measure of viable cells.)
Another data set addresses T1, SETD7 (Homo sapiens, UniProt Q8WTS6).
T1 sequence (Q8WTS6 1-366): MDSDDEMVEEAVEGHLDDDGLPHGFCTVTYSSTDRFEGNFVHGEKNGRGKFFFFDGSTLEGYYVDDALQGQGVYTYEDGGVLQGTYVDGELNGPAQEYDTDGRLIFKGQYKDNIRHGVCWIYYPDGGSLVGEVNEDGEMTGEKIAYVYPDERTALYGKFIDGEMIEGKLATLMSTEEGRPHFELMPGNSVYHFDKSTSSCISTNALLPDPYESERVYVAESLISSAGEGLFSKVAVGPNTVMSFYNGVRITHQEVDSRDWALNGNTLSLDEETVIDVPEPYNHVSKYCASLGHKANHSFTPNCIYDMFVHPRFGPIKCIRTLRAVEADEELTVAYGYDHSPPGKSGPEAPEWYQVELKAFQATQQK
Description: SAHH-coupled assay, SETD7. The data set is classed as biochemical. The settings on record: SAHH-coupled assay. In a few lines:
(§1)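 A fluorescence-based coupled assay used S-adenosyl-L-homocysteine hydrolase to follow conversion of cofactor SAM to SAH by the methyltransferase. IC50 values are the average of at least two separate experiments.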

For data set [5], the system named is retrovirus long terminal repeat and MAGEA2 promoter in mES cells. Kind of data set: Bisulfite sequencing DNA methylation in mES cells. Type of data set: cell-based, mouse. The conditions noted are these: after 10 d of treatment. In a few lines:
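J1 mouse ES cells were grown on 0.1% gelatin in DMEM with 15% ES-qualified FBS, 4 mM L-glutamine, 0.1 mM nonessential amino acids, 1 mM pyruvate, 0.55 mM 2-mercaptoethanol and LIF. They carried a silenced HSC1 retroviral EGFP-puromycin reporter driven by the EF1a promoter.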

Another data set concerns the target GLP (Homo sapiens, UniProt Q9H9B1). Description: SAHH-coupled assay, GLP. The data set is classed as biochemical.
The next data set deals with panel of 24 kinases. Description: Kinase selectivity panel. The data set is classed as biochemical.
The target of another data set is PRMT3 (Homo sapiens, UniProt O60678). Description: SAHH-coupled assay, PRMT3. Type of data set: biochemical. The settings on record: SAHH-coupled assay. The essentials: as §1
For another data set, the target named is T2, SETD8 (Homo sapiens, UniProt Q9NQR1).
T2 sequence (Q9NQR1 1-393): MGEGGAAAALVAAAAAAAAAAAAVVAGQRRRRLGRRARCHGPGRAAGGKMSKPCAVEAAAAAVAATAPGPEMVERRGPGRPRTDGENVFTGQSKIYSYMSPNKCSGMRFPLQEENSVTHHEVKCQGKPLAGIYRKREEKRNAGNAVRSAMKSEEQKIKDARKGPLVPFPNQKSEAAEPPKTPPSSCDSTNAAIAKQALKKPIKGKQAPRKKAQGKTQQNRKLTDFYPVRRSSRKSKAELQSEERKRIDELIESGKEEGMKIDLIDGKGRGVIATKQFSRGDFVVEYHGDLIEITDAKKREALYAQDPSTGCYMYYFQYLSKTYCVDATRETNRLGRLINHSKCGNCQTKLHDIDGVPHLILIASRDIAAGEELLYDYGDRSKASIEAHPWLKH
Kind of data set: SAHH-coupled assay, SETD8. Type of data set: biochemical. The conditions noted are these: SAHH-coupled assay. In a few lines: as §1

For the next data set, the target named is T3, G9a (Homo sapiens, UniProt Q96KQ7).
T3 sequence (Q96KQ7 1-1210): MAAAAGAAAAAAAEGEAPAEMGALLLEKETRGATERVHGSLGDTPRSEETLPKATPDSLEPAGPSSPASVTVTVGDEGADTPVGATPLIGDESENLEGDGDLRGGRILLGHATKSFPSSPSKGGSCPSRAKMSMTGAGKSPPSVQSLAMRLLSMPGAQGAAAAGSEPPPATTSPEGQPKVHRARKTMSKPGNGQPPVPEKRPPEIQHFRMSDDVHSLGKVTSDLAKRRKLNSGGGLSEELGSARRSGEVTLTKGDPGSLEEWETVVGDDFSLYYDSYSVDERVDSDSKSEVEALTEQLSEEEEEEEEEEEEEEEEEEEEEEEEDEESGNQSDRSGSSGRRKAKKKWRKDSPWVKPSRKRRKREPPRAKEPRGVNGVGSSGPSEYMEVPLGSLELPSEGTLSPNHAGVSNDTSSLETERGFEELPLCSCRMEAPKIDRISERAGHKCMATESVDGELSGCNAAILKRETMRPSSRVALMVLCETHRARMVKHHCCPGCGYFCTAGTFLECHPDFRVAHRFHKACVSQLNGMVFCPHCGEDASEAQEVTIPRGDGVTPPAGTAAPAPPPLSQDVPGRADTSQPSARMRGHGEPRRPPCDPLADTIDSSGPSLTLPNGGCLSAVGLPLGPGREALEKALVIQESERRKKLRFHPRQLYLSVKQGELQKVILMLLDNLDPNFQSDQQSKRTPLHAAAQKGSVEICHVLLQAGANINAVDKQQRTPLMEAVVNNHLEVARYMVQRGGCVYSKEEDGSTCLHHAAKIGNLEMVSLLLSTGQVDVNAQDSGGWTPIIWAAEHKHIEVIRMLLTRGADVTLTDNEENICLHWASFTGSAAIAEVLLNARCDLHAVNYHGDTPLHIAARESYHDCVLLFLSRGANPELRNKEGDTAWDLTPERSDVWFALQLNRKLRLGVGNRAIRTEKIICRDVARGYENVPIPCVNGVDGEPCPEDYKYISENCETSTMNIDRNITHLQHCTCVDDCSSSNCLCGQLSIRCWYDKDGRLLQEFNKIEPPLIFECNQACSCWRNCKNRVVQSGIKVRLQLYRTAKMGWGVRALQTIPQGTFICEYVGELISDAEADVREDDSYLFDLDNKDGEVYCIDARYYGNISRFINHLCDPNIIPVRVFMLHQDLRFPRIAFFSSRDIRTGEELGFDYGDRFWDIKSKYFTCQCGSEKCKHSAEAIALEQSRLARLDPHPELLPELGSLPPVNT
Kind of data set: SAHH-coupled assay, G9a. The data set is classed as biochemical.

Data set [6] relates to H3K9me2 levels in MDA-MB-231 cells. Kind of data set: H3K9me2 in-cell western, MDA-MB-231. The data set is classed as cell-based, human. The settings on record: read-out: IC50 for reduction of H3K9me2 levels; MDA-MB-231 cells, 48 h exposure, in-cell western.
A further data set addresses SUV39H2 (Homo sapiens, UniProt Q9H5I1). Description: SAHH-coupled assay, SUV39H2. The data set is classed as biochemical. The conditions noted are these: SAHH-coupled assay. The essentials: as §1
The subject of the next data set is cellular assays. Kind of data set: Cellular assays, comparison with BIX01294. The data set is classed as cell-based. The settings on record: Supplementary Fig. 1.

Chain of GLP (Q9H9B1 whole entry): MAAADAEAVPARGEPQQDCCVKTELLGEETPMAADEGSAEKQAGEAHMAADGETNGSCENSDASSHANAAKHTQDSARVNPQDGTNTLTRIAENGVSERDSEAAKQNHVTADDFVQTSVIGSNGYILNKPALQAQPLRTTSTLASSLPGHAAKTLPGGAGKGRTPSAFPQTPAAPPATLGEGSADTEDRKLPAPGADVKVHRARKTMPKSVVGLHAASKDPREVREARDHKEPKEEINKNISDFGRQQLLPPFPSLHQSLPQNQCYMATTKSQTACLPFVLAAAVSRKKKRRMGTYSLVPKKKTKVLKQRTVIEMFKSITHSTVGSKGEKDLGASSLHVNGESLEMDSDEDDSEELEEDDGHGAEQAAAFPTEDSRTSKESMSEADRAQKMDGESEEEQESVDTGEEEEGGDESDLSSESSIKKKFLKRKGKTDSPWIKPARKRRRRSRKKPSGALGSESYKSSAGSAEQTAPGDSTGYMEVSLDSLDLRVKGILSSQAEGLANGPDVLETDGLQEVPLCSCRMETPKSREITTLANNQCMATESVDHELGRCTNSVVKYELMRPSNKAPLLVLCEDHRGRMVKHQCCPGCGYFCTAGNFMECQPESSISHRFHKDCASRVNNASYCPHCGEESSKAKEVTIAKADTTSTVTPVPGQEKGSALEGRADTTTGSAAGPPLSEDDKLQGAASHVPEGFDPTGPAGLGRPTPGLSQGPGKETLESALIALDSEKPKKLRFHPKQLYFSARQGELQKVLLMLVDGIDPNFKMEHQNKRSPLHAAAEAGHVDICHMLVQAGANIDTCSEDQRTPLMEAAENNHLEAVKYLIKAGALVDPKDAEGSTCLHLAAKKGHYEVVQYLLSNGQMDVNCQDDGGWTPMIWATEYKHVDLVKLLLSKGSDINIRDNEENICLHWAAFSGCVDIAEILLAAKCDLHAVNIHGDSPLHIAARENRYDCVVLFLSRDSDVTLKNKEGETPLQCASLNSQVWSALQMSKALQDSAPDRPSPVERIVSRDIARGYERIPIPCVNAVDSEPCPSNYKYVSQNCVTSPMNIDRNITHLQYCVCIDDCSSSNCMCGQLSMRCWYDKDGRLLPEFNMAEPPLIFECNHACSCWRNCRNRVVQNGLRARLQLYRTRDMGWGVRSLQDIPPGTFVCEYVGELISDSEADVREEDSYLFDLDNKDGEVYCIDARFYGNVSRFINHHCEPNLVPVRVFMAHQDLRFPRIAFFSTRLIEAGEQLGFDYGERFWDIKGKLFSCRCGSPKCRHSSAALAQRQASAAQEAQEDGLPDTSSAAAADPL
Chain of PRMT3 (O60678 whole entry, species assumed): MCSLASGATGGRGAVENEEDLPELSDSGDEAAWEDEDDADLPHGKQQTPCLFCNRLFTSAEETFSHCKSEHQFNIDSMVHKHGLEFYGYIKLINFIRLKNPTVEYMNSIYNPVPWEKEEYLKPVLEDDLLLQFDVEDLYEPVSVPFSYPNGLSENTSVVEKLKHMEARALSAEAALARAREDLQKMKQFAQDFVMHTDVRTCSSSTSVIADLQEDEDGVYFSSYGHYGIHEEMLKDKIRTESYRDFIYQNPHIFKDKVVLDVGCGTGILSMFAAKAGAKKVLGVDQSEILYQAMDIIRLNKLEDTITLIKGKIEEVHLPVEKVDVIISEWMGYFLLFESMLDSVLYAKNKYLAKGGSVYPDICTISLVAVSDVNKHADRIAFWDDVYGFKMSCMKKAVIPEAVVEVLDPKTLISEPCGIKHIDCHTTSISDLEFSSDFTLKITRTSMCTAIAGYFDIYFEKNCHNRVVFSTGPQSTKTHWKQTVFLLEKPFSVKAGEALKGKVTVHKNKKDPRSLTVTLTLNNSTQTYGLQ
Chain of SUV39H2 (Q9H5I1 whole entry, species assumed): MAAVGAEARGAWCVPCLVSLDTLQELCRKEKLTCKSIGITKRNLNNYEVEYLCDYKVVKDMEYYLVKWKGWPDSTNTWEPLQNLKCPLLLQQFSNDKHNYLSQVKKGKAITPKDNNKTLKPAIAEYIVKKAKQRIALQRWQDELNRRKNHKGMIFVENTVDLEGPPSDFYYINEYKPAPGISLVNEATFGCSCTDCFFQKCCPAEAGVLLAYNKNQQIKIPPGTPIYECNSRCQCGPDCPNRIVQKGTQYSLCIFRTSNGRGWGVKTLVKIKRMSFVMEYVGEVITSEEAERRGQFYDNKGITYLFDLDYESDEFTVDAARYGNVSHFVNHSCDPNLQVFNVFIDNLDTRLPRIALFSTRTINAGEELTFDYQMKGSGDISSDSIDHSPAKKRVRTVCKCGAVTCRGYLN

In the case of `COc1cc2nc(N3CCCN(C)CC3)nc(NC3CCN(Cc4ccccc4)CC3)c2cc1OC` [BIX01294, reference compound], the IC50 in data set [1] came out at 2.04 µM. Besides, in [2], the “levels of H3K9me2 by quantitative MS” value was “to a lesser extent than UNC0638 did” and the “levels of H3K9me3 by quantitative MS” value is “remained constant”. For the same compound, the “EGFP+ cells” value in data set [3] (day 10, 2 μM, untreated 36%) turned out to be 53%. In [3] (day 12, 2 μM), the “state of treated cells” value is recorded as “arrested or died”. In addition, in [4] (at 4.1 μM, several cell lines), the “abundance of H3K9me2 mark in bulk histones” value is listed as “reduced”. In addition, the “concentration toxic to cells” value in data set [4] is “higher than 4.1 μM”. For the same compound, the SSEA1 positive cells in the data set with J1 mES cells was determined as 65%. Further, in the data set with MDA-MB-231 cells (Homo sapiens, MDA-MB-231, read-out: EC50 cellular toxicity (MTT)), the EC50 was 2.7 µM.
For `COc1cc2c(N(C)C3CCN(C(C)C)CC3)nc(C3CCCCC3)nc2cc1OCCCN1CCCC1` [UNC0737], the IC50 result at SETD7 is “inactive”; on GLP, above 10 µM; against PRMT3 it was “inactive”; on SETD8 it was “inactive”; at G9a (SAHH-coupled assay) it was 5 µM; in [6] it was above 5 µM. Besides, the IC50 entry at SUV39H2 is “inactive”. Further, the “DNA methylation of retrovirus LTR and MAGEA2 promoter” value in data set [5] is recorded as “hypermethylated”. Further, the “activity against panel of 24 kinases” value in the data set with panel of 24 kinases was “inactive”. For the same compound, the “reactivation of EGFP expression” value in [3] (500 nM, above the 36% EGFP+ cells of untreated sample) is “did not reactivate EGFP expression”. Moreover, the “fold less potent than UNC0638” value on G9a (G9a and GLP biochemical assays) was above 300 fold. The concentration giving a half-maximal response (EC50) in the data set with MDA-MB-231 cells (read-out: EC50 cellular toxicity (MTT), MDA-MB-231 cells (n = 3)) amounted to 8.7 µM.
With `COc1cc2c(NC3CCN(C)CC3)nc(N3CCCN(C)CC3)nc2cc1OCCOCCN(C)C` [UNC0321], the “potency in cellular assays relative to BIX01294” value in the data set on cellular assays is reported as “less potent than BIX01294”.

As usually defined, the IC50 is the concentration at which inhibition is half-maximal. Usually EC50 stands for the midpoint of the concentration-response curve.
